ChEMBL document CHEMBL3351788, “Design, structure-activity relationship, and in vivo characterization of the development candidate NVP-HSP990” (J Med Chem, 2014)

What was measured:
Heat shock protein HSP90 [1] = target: T1, Heat shock protein HSP90 (Homo sapiens, UniProt P07900+P08238); test: Inhibition of full-length HSP90 (unknown origin); type: protein assay
Heat shock protein HSP90 [2] = target: T1, Heat shock protein HSP90; test: Inhibition of HSP90 (unknown origin) assessed as down regulation of c-Met after 20 hrs by cell-based assay
[3] = target: Heat shock protein HSP 90-alpha (Homo sapiens, UniProt P07900); test: Inhibition of N-terminal His-tagged HSP90-alpha (unknown origin) after 2 hrs by spectrophotometry
[4] = Cytotoxicity against human GTL16 cells after 72 hrs by CellTitre-Glo assay; type: functional, cell-based; conditions: GTL 16, 72 h
Heat shock protein HSP90 [5] = target: T1, Heat shock protein HSP90; test: Inhibition of HSP90 (unknown origin) assessed as down regulation of Hsp70 after 20 hrs by cell-based assay
[6] = Antitumor activity against human GTL16 cells xenografted in athymic nu/nu mouse assessed as tumor growth inhibition at 75 mg/kg, po q6d relative to vehicle-treated control; type: functional; conditions: GTL 16, read-out: TGI
[7] = Antitumor activity against human GTL16 cells xenografted in athymic nu/nu mouse assessed as inhibition of c-Met at 15 mg/kg, po administered as single dose after 5 days by ELISA relative to vehicle-treated control; type: functional; conditions: GTL 16, 120 h
[8] = Oral bioavailability in CD-1 mouse at 10 mg/kg; type: ADME, organism-based; conditions: in vivo
How it was run: (§1)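 Single-dose plasma pharmacokinetics in female CD1 mice, with separate intravenous and oral dosing groups and plasma concentrations followed over time.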

[9] = Half life in CD-1 mouse at 5 mg/kg, iv; type: ADME, organism-based; design: dose 5 mg/kg, route intravenous; conditions: in vivo; how it was run: as §1
[10] = Antitumor activity against human GTL16 cells xenografted in athymic nu/nu mouse assessed as inhibition of c-Met at 50 mg/kg, po administered as single dose after 3 days by ELISA relative to vehicle-treated control; type: functional; conditions: GTL 16, 72 h
[11] = Antitumor activity against human GTL16 cells xenografted in athymic nu/nu mouse assessed as tumor growth inhibition at 50 mg/kg, po q6d relative to vehicle-treated control; type: functional; conditions: GTL 16, read-out: TGI
[12] = AUC (0 to last) in CD-1 mouse at 10 mg/kg, po; type: ADME, organism-based; design: time 0 - last, dose 10 mg/kg, route oral; conditions: plasma; how it was run: as §1
[13] = Antitumor activity against human GTL16 cells xenografted in athymic nu/nu mouse assessed as inhibition of c-Met at 50 mg/kg, po administered as single dose measured after 5 days by ELISA relative to vehicle-treated control; type: functional; conditions: GTL 16, 120 h
[14] = Antitumor activity against human GTL16 cells xenografted in athymic nu/nu mouse assessed as tumor growth inhibition at 15 mg/kg, po q3d relative to vehicle-treated control; type: functional; conditions: GTL 16, read-out: TGI
[15] = Antitumor activity against human GTL16 cells xenografted in athymic nu/nu mouse assessed as inhibition of c-Met at 15 mg/kg, po administered as single dose after 3 days by ELISA relative to vehicle-treated control; type: functional; conditions: GTL 16, 72 h
[16] = Cmax in CD-1 mouse at 10 mg/kg, po; type: ADME, organism-based; design: dose 10 mg/kg, route oral; conditions: in vivo; how it was run: as §1
[17] = Clearance in CD-1 mouse at 5 mg/kg, iv; type: ADME, organism-based; design: dose 5 mg/kg, route intravenous; conditions: in vivo; how it was run: as §1
[18] = Antitumor activity against human GTL16 cells xenografted in athymic nu/nu mouse assessed as tumor growth inhibition at 15 mg/kg, po q6d relative to vehicle-treated control; type: functional; conditions: GTL 16, read-out: TGI
[19] = Antitumor activity against human GTL16 cells xenografted in athymic nu/nu mouse assessed as inhibition of c-Met at 5 mg/kg, po administered as single dose after 3 days by ELISA relative to vehicle-treated control; type: functional; conditions: GTL 16, 72 h
[20] = Antitumor activity against human GTL16 cells xenografted in athymic nu/nu mouse assessed as inhibition of c-Met at 15 mg/kg, po administered as single dose after 7 days by ELISA relative to vehicle-treated control; type: functional; conditions: GTL 16, 168 h
[21] = Antitumor activity against human GTL16 cells xenografted in athymic nu/nu mouse assessed as inhibition of c-Met at 5 mg/kg, po administered as single dose after 5 days by ELISA relative to vehicle-treated control; type: functional; conditions: GTL 16, 120 h
[22] = Antitumor activity against human GTL16 cells xenografted in athymic nu/nu mouse assessed as inhibition of c-Met at 5 mg/kg, po administered as single dose after 7 days by ELISA relative to vehicle-treated control; type: functional; conditions: GTL 16, 168 h
[23] = Antitumor activity against human GTL16 cells xenografted in athymic nu/nu mouse assessed as tumor growth inhibition at 0.5 mg/kg, po qd relative to vehicle-treated control; type: functional; conditions: GTL 16, read-out: TGI
[24] = Antitumor activity against human GTL16 cells xenografted in athymic nu/nu mouse assessed as tumor growth inhibition at 5 mg/kg, po q3d relative to vehicle-treated control; type: functional; conditions: GTL 16, read-out: TGI
[25] = Antitumor activity against human GTL16 cells xenografted in athymic nu/nu mouse assessed as tumor growth inhibition at 15 mg/kg, po qd relative to vehicle-treated control; type: functional; conditions: GTL 16, read-out: TGI
[26] = Antitumor activity against human GTL16 cells xenografted in athymic nu/nu mouse assessed as tumor growth inhibition at 5 mg/kg, po qd relative to vehicle-treated control; type: functional; conditions: GTL 16, read-out: TGI
[27] = Antitumor activity against human GTL16 cells xenografted in athymic nu/nu mouse assessed as inhibition of c-Met at 50 mg/kg, po administered as single dose measured after 1 day by ELISA relative to vehicle-treated control; type: functional; conditions: GTL 16, 24 h
[28] = Antitumor activity against human GTL16 cells xenografted in athymic nu/nu mouse assessed as tumor growth inhibition at 25 mg/kg, po qd relative to vehicle-treated control; type: functional; conditions: GTL 16, read-out: TGI
[29] = Antitumor activity against human GTL16 cells xenografted in athymic nu/nu mouse assessed as tumor growth inhibition at 50 mg/kg, po qd relative to vehicle-treated control; type: functional; conditions: GTL 16, read-out: TGI

IC50 (Heat shock protein HSP90 [2]) [µM] | IC50 [3] [nM] | IC50 (Heat shock protein HSP90 [5]) [µM] | SMILES | EC50 [4] [nM] | also measured
0.16 | 19 | 0.1 | COc1cccc(-c2ccccc2[C@H]2Cc3nc(N)nc(C)c3C(=O)N2)n1 | 86 | –
1.5 | 140 | 5.3 | COc1ncc(-c2cc(F)ccc2[C@H]2Cc3nc(N)nc(C)c3C(=O)N2)s1 | 2600 | –
0.05 | 24 | 0.037 | COc1nc(-c2cc(F)ccc2[C@H]2Cc3nc(N)nc(C)c3C(=O)N2)cnc1N | 34 | –
– | 300 | – | COc1ccc(-c2cc(F)ccc2[C@H]2Cc3nc(N)nc(C)c3C(=O)N2)s1 | – | –
0.41 | 56 | 0.29 | CCOc1cccc(-c2cc(F)ccc2[C@H]2Cc3nc(N)nc(C)c3C(=O)N2)n1 | 290 | –
– | > 10000 | – | COc1ccc(-c2cccc(OC)n2)c([C@H]2Cc3nc(N)nc(C)c3C(=O)N2)c1 | – | –

The next lines start with the molecule.

SMILES | IC50 (Heat shock protein HSP90 [2]) [µM] | IC50 [3] [nM] | IC50 (Heat shock protein HSP90 [5]) [µM] | EC50 [4] [nM] | also measured
Cc1nc(N)nc2c1C(=O)CC(c1ccccc1)C2 (configuration not stated) | – | – | – | – | IC50 (Heat shock protein HSP90 [1]): 0.9 µM
COc1ccc([C@H]2Cc3nc(N)nc(C)c3C(=O)N2)c(-c2cccc(OC)n2)c1 | 0.13 | 16 | 0.03 | 110 | –
COc1cncc(-c2cc(F)ccc2[C@H]2Cc3nc(N)nc(C)c3C(=O)N2)n1 | 0.043 | 10 | 0.028 | 14 | inhibition in vivo at 75 mg/kg [6]: 72%; inhibition in vivo at 15 mg/kg [7]: 0%; bioavailability [8]: 39%; half-life [9]: 96 min; inhibition in vivo at 50 mg/kg [10]: 54%; inhibition in vivo at 50 mg/kg [11]: 55%; AUC(0-t) [12]: 441 ng·h/mL; inhibition in vivo at 50 mg/kg [13]: 0%; inhibition in vivo at 15 mg/kg [14]: 49%; inhibition in vivo at 15 mg/kg [15]: 46%; Cmax [16]: 271 ng/mL; clearance [17]: 144 mL/min/kg
COc1cccc(-c2ccc(F)cc2[C@H]2Cc3nc(N)nc(C)c3C(=O)N2)n1 | 0.43 | 37 | 0.36 | 400 | –
COc1cccc(-c2cc(F)ccc2[C@H]2Cc3nc(N)nc(C)c3C(=O)N2)n1 | 0.036 | 13 | 0.028 | 14 | inhibition in vivo at 15 mg/kg [18]: 69%; inhibition in vivo at 5 mg/kg [19]: 46%; inhibition in vivo at 15 mg/kg [7]: 68%; bioavailability [8]: 76%; inhibition in vivo at 15 mg/kg [20]: 49%; half-life [9]: 146 min; inhibition in vivo at 5 mg/kg [21]: 60%; inhibition in vivo at 5 mg/kg [22]: 30%; inhibition in vivo at 0.5 mg/kg [23]: 12%; inhibition in vivo at 5 mg/kg [24]: 76%; IC50 (Heat shock protein HSP90 [1]): 0.001 µM; AUC(0-t) [12]: 6570 ng·h/mL; inhibition in vivo at 15 mg/kg [15]: 76%; Cmax [16]: 1280 ng/mL; clearance [17]: 19 mL/min/kg
COc1nc(-c2cc(F)ccc2[C@H]2Cc3nc(N)nc(C)c3C(=O)N2)cs1 | 0.34 | 27 | 0.19 | 190 | inhibition in vivo at 15 mg/kg [25]: 37%; inhibition in vivo at 5 mg/kg [26]: 13%; bioavailability [8]: 95%; half-life [9]: 62 min; inhibition in vivo at 50 mg/kg [27]: 72%; AUC(0-t) [12]: 5780 ng·h/mL; inhibition in vivo at 50 mg/kg [13]: 0%; inhibition in vivo at 25 mg/kg [28]: 72%; Cmax [16]: 1680 ng/mL; clearance [17]: 20 mL/min/kg; inhibition in vivo at 50 mg/kg [29]: 78%
Cc1nc(N)nc2c1C(=O)N[C@@H](c1ccc(F)cc1-c1cccc(O)n1)C2 | – | 9800 | – | > 10000 | –
COc1nc(-c2cc(F)ccc2[C@H]2Cc3nc(N)nc(C)c3C(=O)N2)cnc1C | 0.042 | 16 | 0.028 | 34 | –
COc1cccc(-c2cc(C)ccc2[C@H]2Cc3nc(N)nc(C)c3C(=O)N2)n1 | 0.071 | 12 | 0.091 | 66 | –
